Consider 18 compounds from ChEMBL document CHEMBL5576140, “Computational Design of Pore-Forming Peptides with Potent Antimicrobial and Anticancer Activities” (J Med Chem, 2024).

One data set relates to Staphylococcus carnosus. In words: Antimicrobial activity against Staphylococcus carnosus CCM 4838T incubated for 24 hrs by broth microdilution assay. In kind it is functional. (In general: Dilution methods test growth across graded concentrations, often in twofold steps.)
The subject of data set [1] is Staphylococcus aureus. Kind of data set: Antimicrobial activity against Staphylococcus aureus NE163 harboring single transposon insertion mutation in aureolysin at 30 uM incubated for 18 hrs relative to control. In kind it is functional. A digest of the protocol:
(§1)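 CA-MRSA USA300 LAC derivative JE2 and single transposon insertion mutants derived from JE2, each lacking an extracellular protease gene, were exposed to peptides up to 30 μM. The read-out was percent growth inhibition. Peptides were dissolved in PBS, and tests were run in triplicate.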

The test system of data set [2] is Staphylococcus aureus. Kind of data set: Antimicrobial activity against Staphylococcus aureus NE1506 harboring single transposon insertion mutation in V8 protease at 30 uM incubated for 18 hrs relative to control. In kind it is functional. A digest of the protocol:
as §1

Data set [3] relates to Staphylococcus aureus. Kind of data set: Antimicrobial activity against Staphylococcus aureus NE1740 harboring single transposon insertion mutation in staphopain A at 30 uM incubated for 18 hrs relative to control. In kind it is functional. In a few lines: as §1
Data set [4] has as its system Staphylococcus aureus. In words: Antimicrobial activity against Staphylococcus aureus NE934 harboring single transposon insertion mutation in staphopain B at 30 uM incubated for 18 hrs relative to control. Format: functional. In a few lines: as §1
Data set [5] can be described thus: Stability in simulated pore POPC lipid bilayer membrane. In kind it is physicochemical. In a few lines: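 Coarse-grained MD with the "scaled" Martini force field, peptides in POPC membrane, 51 μs. Counts transmembrane peptides at 51 μs. Water beads within 2 nm vertically of membrane centre and peptide–peptide interaction energy averaged over 48–51 μs. Contacts (salt bridge or stacking) scored below 0.8 nm and called stable if present ≥50% of the time.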

Data set [6] in a line: Hemolytic activity against human RBC incubated for 1 hr by microplate reader analysis. In kind it is toxicity, cell-based, Erythrocyte. The conditions noted are these: red blood cells (erythrocytes). A digest of the protocol:
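Human red blood cells exposed to peptides up to 50 μM; hemolysis measured, IC50 derived where reached.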

The next data set concerns SUD4. In words: Anti-cancer activity against human SU-DHL-4 cells incubated for 24 hrs by WST assay. The following applies: SU-DHL-4, 24 h. In kind it is functional, cell-based.
Data set [7] is described as follows: Toxicity against reconstructed human skin model assessed as irritation at 50 uM incubated for 1 hr followed by compound washout measured after 42 hrs by MTT assay. Format: tissue-based, Skin of body. In a few lines: (§2)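 Reconstructed human epidermis with stratum corneum, per OECD TG 439 skin irritation guideline. Tissues exposed 1 h to peptide at 50 μM, then 42 h post-treatment incubation. Viability read by MTT. Controls were SDS and melittin.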
For orientation: Tetrazolium assays rely on reduction of a dye to a coloured formazan, in cell work by metabolically active cells.

Data set [8] can be described thus: Toxicity against reconstructed human skin model assessed as tissue viability at 50 uM incubated for 1 hr followed by compound washout measured after 42 hrs by MTT assay. In kind it is tissue-based, Skin of body. The following applies: read-out: Activity. A digest of the protocol:
as §2

The next data set concerns Escherichia coli. In words: Antimicrobial activity against Escherichia coli TOP10 incubated for 24 hrs by broth microdilution assay. In kind it is functional.

As a reminder, the MIC is the lowest concentration that inhibits growth of the organism. Lower therefore signals greater potency. Usually inhibition stands for the change of the read-out against control, counted positive when it falls. High values mean a response far below the control, low ones a response near the control. For the compound H-KKKKIKKIIKKIFQFINQIDNQIQDIKQNK-NH2, the MIC against Staphylococcus carnosus is above 50 µM. For the same compound, the inhibition at 30 µM in the data set on Staphylococcus aureus [1], in the data set on Staphylococcus aureus [2], in the data set on Staphylococcus aureus [3] and in the data set with Staphylococcus aureus [4] was below 45% each time.
The IC50 is the point on the concentration scale where inhibition reaches its midpoint. Read a low IC50 as greater potency in that assay. Take H-KKKKLKKILKKLFQFINQLDNQLQDFKQNK-OH: the Stability entry in [5] is given as “Stable”. The compound further came in with a half-maximal inhibitory concentration (IC50) at 1 h in [6] above 50 µM.
The compound `CC[C@H](C)[C@H](NC(=O)CN)C(=O)NCC(=O)N[C@@H](C)C(=O)N[C@H](C(=O)N[C@@H](CC(C)C)C(=O)N[C@@H](CCCCN)C(=O)N[C@H](C(=O)N[C@@H](CC(C)C)C(=O)N[C@H](C(=O)N[C@H](C(=O)NCC(=O)N[C@@H](CC(C)C)C(=O)N1CCC[C@H]1C(=O)N[C@@H](C)C(=O)N[C@@H](CC(C)C)C(=O)N[C@H](C(=O)N[C@@H](CO)C(=O)N[C@@H](Cc1c[nH]c2ccccc12)C(=O)N[C@H](C(=O)N[C@@H](CCCCN)C(=O)N[C@@H](CCCNC(=N)N)C(=O)N[C@@H](CCCCN)C(=O)N[C@@H](CCCNC(=N)N)C(=O)N[C@@H](CCC(N)=O)C(=O)N[C@@H](CCC(N)=O)C(N)=O)[C@@H](C)CC)[C@@H](C)CC)[C@@H](C)O)[C@@H](C)O)C(C)C)C(C)C` [MELITTIN] came in with an IC50 in the data set with SUD4 of at most 5 µM.
H-KKKKLKKILKKLFQFIQQLDQQLQDIKQQK-NH2 yielded an IC50 at 1 h in [6] above 50 µM. Besides, the inhibition at 30 µM in the data set on Staphylococcus aureus [1], in the data set on Staphylococcus aureus [2], in the data set with Staphylococcus aureus [3] and in the data set with Staphylococcus aureus [4] was below 45% in each case. In data set [7], the Activity entry is “Non-Toxic”. Besides, the viability at 1 h, 50 µM in data set [8] came to 100%.
H-KKKKLKKILKKLFQFIDQLINDLQNIKKKK-NH2 came in with an IC50 at 1 h in data set [6] above 50 µM.
For H-KKKKVKKVVKKVFQFVNQVDNQVQDVKQNK-NH2, the minimal inhibitory concentration (MIC) against Escherichia coli and with Staphylococcus carnosus was above 50 µM each time. Further, the inhibition at 30 µM in the data set on Staphylococcus aureus [1], in the data set on Staphylococcus aureus [2], in the data set on Staphylococcus aureus [3] and in the data set with Staphylococcus aureus [4] was below 45% each time.
On to H-KKKKAKKAAKKAFQFANQADNQAQDAKQNK-NH2, for which the minimum inhibitory concentration (MIC) against Escherichia coli and against Staphylococcus carnosus was above 50 µM throughout. Further, the inhibition at 30 µM in the data set with Staphylococcus aureus [1], in the data set on Staphylococcus aureus [2], in the data set with Staphylococcus aureus [3] and with Staphylococcus aureus [4] was below 45% in each case.
Compound H-KKKKLKKILKKLFQFINQLENQLQEIKQNK-NH2 yielded a half-inhibitory concentration (IC50) at 1 h in [6] above 50 µM.
For the compound H-KKKKLKKLLKKLFQFLNQLDNQLQDLKQNK-NH2, the inhibition at 30 µM with Staphylococcus aureus [1], with Staphylococcus aureus [2], in the data set on Staphylococcus aureus [3] and with Staphylococcus aureus [4] was below 45% in each case.
For `CC1(C)S[C@@H]2[C@H](NC(=O)[C@H](N)c3ccccc3)C(=O)N2[C@H]1C(=O)O` [AMPICILLIN], in data set [6], the IC50 at 1 h was determined as 0.9 µM.
Same read-out and setting: then H-KKKKLRRILRRLFQFINQLDNQLQDIKQNK-NH2, with 49 µM.
On the same count and under the same terms, the result for H-RRRRLKKILKKLFQFINQLDNQLQDIRQNR-NH2 reads 6.9 µM.
As to H-KKKKLKKILKKLFNFINNLDNNLNDIKNNK-NH2, the inhibition at 30 µM in the data set with Staphylococcus aureus [1], in the data set on Staphylococcus aureus [2], in the data set on Staphylococcus aureus [3] and in the data set on Staphylococcus aureus [4] was below 45% each time.
Turning to H-KKKKLKKILKKLFSFISSLDSSLSDIKSSK-NH2, the Stability entry in data set [5] is “Stable”. In addition, the inhibition at 30 µM with Staphylococcus aureus [1], in the data set with Staphylococcus aureus [2], in the data set on Staphylococcus aureus [3] and in the data set with Staphylococcus aureus [4] was below 45% in each case.
Regarding H-KKKKLKKILKKLWQWINQLDNQLQDIKQNK-NH2, the IC50 at 1 h in data set [6] was above 50 µM.
H-KKKKMKKMMKKMFQFMNQMDNQMQDMKQNK-NH2 came in with a minimal inhibitory concentration (MIC) in the data set on Escherichia coli above 50 µM. The inhibition at 30 µM with Staphylococcus aureus [1], in the data set on Staphylococcus aureus [2], in the data set with Staphylococcus aureus [3] and with Staphylococcus aureus [4] was below 45% in each case.
As to H-KNQNLDDILNQLFQFINQLKNQLQKIKKKK-NH2, the MIC against Escherichia coli is above 50 µM.
In [6], H-KKKKLKKILKKLFQFINQLDNQLQDIKQNK-OH returned an IC50 at 1 h above 50 µM.
